Measurements published in ChEMBL document CHEMBL1143889, “N-Phenyl and N-phenylalkyl-maleimides acting against Candida spp.: time-to-kill, stability, interaction with maleamic acids” (2008).
≈ marks a conversion by molar mass, not a printed value. Calls of active or inactive are those of the source. No cut-off for these calls is given here.

Columns and labels:
[1] = test system: Candida albicans; experiment: Antifungal activity against Candida albicans ATCC 10231 after 48 hrs by CLSI M27-A2 method; type: functional; details: ATCC 10231, 48 h
How it was run: (§1)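 Broth microdilution per CLSI M27-A2 in RPMI-1640, with twofold dilutions giving final 250–0.98 µg/mL. The inoculum was modified to 1–5 × 10⁴ CFU/mL instead of 1–5 × 10³, with ketoconazole and amphotericin B as positive controls. MIC was the lowest concentration giving total growth inhibition, read visually. Strains were grown on Sabouraud-chloramphenicol agar for 24 h at 37 °C.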

[2] = test system: Candida albicans; experiment: Antifungal activity against Candida albicans C 125-2000 after 48 hrs by CLSI M27-A2 method; type: functional; how it was run: as §1
[3] = test system: Candida albicans; experiment: Antifungal activity against Candida albicans C 126-2000 after 48 hrs by CLSI M27-A2 method; type: functional; how it was run: as §1
[4] = test system: Candida albicans; experiment: Antifungal activity against Candida albicans C 127-2000 after 48 hrs by CLSI M27-A2 method; type: functional; how it was run: as §1
[5] = test system: Candida albicans; experiment: Antifungal activity against Candida albicans C 128-2000 after 48 hrs by CLSI M27-A2 method; type: functional; how it was run: as §1
[6] = test system: Candida albicans; experiment: Antifungal activity against Candida albicans C 129-2000 after 48 hrs by CLSI M27-A2 method; type: functional; how it was run: as §1
[7] = test system: Candida albicans; experiment: Antifungal activity against Candida albicans C 130-2000 after 48 hrs by CLSI M27-A2 method; type: functional; how it was run: as §1
[8] = test system: Nakaseomyces glabratus; experiment: Antifungal activity against Candida glabrata C 115-2000 after 48 hrs by CLSI M27-A2 method; type: functional; how it was run: as §1
[9] = test system: Candida parapsilosis; experiment: Antifungal activity against Candida parapsilosis C 124-2000 after 48 hrs by CLSI M27-A2 method; type: functional; details: Lodderomyces parapsilosis; how it was run: as §1
[10] = test system: Clavispora lusitaniae; experiment: Antifungal activity against Candida lusitaniae C 131-2000 after 48 hrs by CLSI M27-A2 method; type: functional; how it was run: as §1
[11] = test system: Torulaspora delbrueckii; experiment: Antifungal activity against Candida coliculosa C 122-2000 after 48 hrs by CLSI M27-A2 method; type: functional; how it was run: as §1
[12] = test system: Pichia kudriavzevii; experiment: Antifungal activity against Candida krusei C 117-2000 after 48 hrs by CLSI M27-A2 method; type: functional; how it was run: as §1
[13] = test system: Kluyveromyces marxianus; experiment: Antifungal activity against Candida kefyr C 123-2000 after 48 hrs by CLSI M27-A2 method; type: functional; how it was run: as §1
[14] = test system: Candida tropicalis; experiment: Antifungal activity against Candida tropicalis C 137-1997 after 48 hrs by CLSI M27-A2 method; type: functional; how it was run: as §1
[15] = test system: Candida albicans; experiment: Antifungal activity against Candida albicans ATCC 10231 within 90 mins by time-to-kill study; type: functional, organism-based
How it was run: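 C. albicans ATCC 10231 (2–2.5 × 10⁴ CFU/mL) in 5 mL RPMI-1640 was exposed to 1× MFC of compound at 37 °C with agitation. 10 µL samples taken at 0, 30, 60, 90 and 120 min, and at 4, 8, 12 and 24 h, were plated on drug-free SDA and colonies counted after 24–48 h at 37 °C. Run in duplicate.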

[16] = test system: Candida albicans; experiment: Antifungal activity against Candida albicans ATCC 10231 after 24 hrs by CLSI M27-A2 method; type: functional; details: ATCC 10231, 24 h; how it was run: as §1
[17] = test system: Candida albicans; experiment: Antifungal activity against Candida albicans ATCC 10231 pre-incubated for 1 day analysed after 24 hrs by CLSI M27-A2 method; type: functional
How it was run: (§2)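 Twofold maleimide dilutions (1000–0.98 µg/mL) in complete M27-A2 medium without inoculum were held at 37 °C, with one plate row filled on each of 7 consecutive days to give 0–7 days of pre-incubation. All wells were then inoculated with C. albicans ATCC 10231 at 1–5 × 10⁴ CFU/mL and incubated for 24 h at 37 °C. MIC was read per row, in duplicate.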

[18] = test system: Candida albicans; experiment: Antifungal activity against Candida albicans ATCC 10231 pre-incubated for 2 days analysed after 24 hrs by CLSI M27-A2 method; type: functional; how it was run: as §2
[19] = test system: Candida albicans; experiment: Antifungal activity against Candida albicans ATCC 10231 pre-incubated for 3 days analysed after 24 hrs by CLSI M27-A2 method; type: functional; how it was run: as §2
[20] = test system: Candida albicans; experiment: Antifungal activity against Candida albicans ATCC 10231 pre-incubated for 4 days analysed after 24 hrs by CLSI M27-A2 method; type: functional; how it was run: as §2
[21] = test system: Candida albicans; experiment: Antifungal activity against Candida albicans ATCC 10231 pre-incubated for 5 days analysed after 24 hrs by CLSI M27-A2 method; type: functional; how it was run: as §2
[22] = test system: Candida albicans; experiment: Antifungal activity against Candida albicans ATCC 10231 pre-incubated for 6 days analysed after 24 hrs by CLSI M27-A2 method; type: functional; how it was run: as §2
[23] = test system: Candida albicans; experiment: Antifungal activity against Candida albicans ATCC 10231 preincubated for 7 days analysed after 24 hrs by CLSI M27-A2 method; type: functional; how it was run: as §2

SMILES | MFC [1] [µg/mL] | MIC [1] [µg/mL] | MFC [2] [µg/mL] | MIC [2] [µg/mL] | MFC [3] [µg/mL] | MIC [3] [µg/mL] | MFC [4] [µg/mL] | MIC [4] [µg/mL] | MFC [5] [µg/mL] | MIC [5] [µg/mL] | MFC [6] [µg/mL] | MIC [6] [µg/mL] | MFC [7] [µg/mL] | MIC [7] [µg/mL] | MFC [8] [µg/mL] | MIC [8] [µg/mL] | MFC [9] [µg/mL] | MIC [9] [µg/mL] | MFC [10] [µg/mL] | MIC [10] [µg/mL] | other results
O=C1C=CC(=O)N1CCCCc1ccccc1 | 7.8 (≈ 34 µM) | 3.9 (≈ 17 µM) | 1.95 (≈ 8.5 µM) | 0.97 (≈ 4.23 µM) | 1.95 (≈ 8.5 µM) | 0.97 (≈ 4.23 µM) | 3.9 (≈ 17 µM) | 1.95 (≈ 8.5 µM) | 1.95 (≈ 8.5 µM) | 0.97 (≈ 4.23 µM) | 1.95 (≈ 8.5 µM) | 0.97 (≈ 4.23 µM) | 3.9 (≈ 17 µM) | 1.95 (≈ 8.5 µM) | 3.9 (≈ 17 µM) | 1.95 (≈ 8.5 µM) | 7.8 (≈ 34 µM) | 1.95 (≈ 8.5 µM) | 3.9 (≈ 17 µM) | 3.9 (≈ 17 µM) | MFC [11]: 3.9 µg/mL (≈ 17 µM); MIC [11]: 3.9 µg/mL (≈ 17 µM); MFC [12]: 15.8 µg/mL (≈ 68.7 µM); MIC [12]: 7.8 µg/mL (≈ 34 µM); MFC [13]: 7.81 µg/mL (≈ 34.1 µM); MIC [13]: 1.95 µg/mL (≈ 8.5 µM); MFC [14]: 32.2 µg/mL (≈ 141 µM); MIC [14]: 15.8 µg/mL (≈ 68.7 µM); Activity [15]: Active; MIC [16]: 3.9 µg/mL (≈ 17 µM); MIC [17]: 3.9 µg/mL (≈ 17 µM); MIC [18]: 3.9 µg/mL (≈ 17 µM); MIC [19]: 15.8 µg/mL (≈ 68.7 µM); MIC [20]: 31.2 µg/mL (≈ 136 µM); MIC [21]: 125 µg/mL (≈ 545 µM); MIC [22]: 250 µg/mL (≈ 1090 µM); MIC [23]: 1000 µg/mL (≈ 4360 µM)
O=C1C=CC(=O)N1CCc1ccccc1 | 7.8 (≈ 38.8 µM) | 3.9 (≈ 19.4 µM) | 1.95 (≈ 9.69 µM) | 1.95 (≈ 9.69 µM) | 7.81 (≈ 38.8 µM) | 3.9 (≈ 19.4 µM) | 3.9 (≈ 19.4 µM) | 1.95 (≈ 9.69 µM) | 7.81 (≈ 38.8 µM) | 3.9 (≈ 19.4 µM) | 1.95 (≈ 9.69 µM) | 1.95 (≈ 9.69 µM) | 1.95 (≈ 9.69 µM) | 1.95 (≈ 9.69 µM) | 3.9 (≈ 19.4 µM) | 1.95 (≈ 9.69 µM) | 3.9 (≈ 19.4 µM) | 3.9 (≈ 19.4 µM) | 7.8 (≈ 38.8 µM) | 3.9 (≈ 19.4 µM) | MFC [11]: 7.81 µg/mL (≈ 38.8 µM); MIC [11]: 1.95 µg/mL (≈ 9.69 µM); MFC [12]: 7.8 µg/mL (≈ 38.8 µM); MIC [12]: 3.9 µg/mL (≈ 19.4 µM); MFC [13]: 3.9 µg/mL (≈ 19.4 µM); MIC [13]: 3.9 µg/mL (≈ 19.4 µM); MFC [14]: 32.2 µg/mL (≈ 160 µM); MIC [14]: 15.8 µg/mL (≈ 78.3 µM); Activity [15]: Active; MIC [16]: 3.9 µg/mL (≈ 19.4 µM); MIC [17]: 3.9 µg/mL (≈ 19.4 µM); MIC [18]: 7.8 µg/mL (≈ 38.8 µM); MIC [19]: 7.8 µg/mL (≈ 38.8 µM); MIC [20]: 31.2 µg/mL (≈ 155 µM); MIC [21]: 125 µg/mL (≈ 621 µM); MIC [22]: 250 µg/mL (≈ 1240 µM); MIC [23]: 500 µg/mL (≈ 2480 µM)
O=C1C=CC(=O)N1Cc1ccccc1 | 7.8 (≈ 41.7 µM) | 3.9 (≈ 20.8 µM) | 1.95 (≈ 10.4 µM) | 0.97 (≈ 5.18 µM) | 3.9 (≈ 20.8 µM) | 0.97 (≈ 5.18 µM) | 3.9 (≈ 20.8 µM) | 1.95 (≈ 10.4 µM) | 3.9 (≈ 20.8 µM) | 1.95 (≈ 10.4 µM) | 3.9 (≈ 20.8 µM) | 1.95 (≈ 10.4 µM) | 1.95 (≈ 10.4 µM) | 0.97 (≈ 5.18 µM) | 1.95 (≈ 10.4 µM) | 1.95 (≈ 10.4 µM) | 3.9 (≈ 20.8 µM) | 1.95 (≈ 10.4 µM) | 3.9 (≈ 20.8 µM) | 1.95 (≈ 10.4 µM) | MFC [11]: 7.81 µg/mL (≈ 41.7 µM); MIC [11]: 1.95 µg/mL (≈ 10.4 µM); MFC [12]: 3.9 µg/mL (≈ 20.8 µM); MIC [12]: 3.9 µg/mL (≈ 20.8 µM); MFC [13]: 3.9 µg/mL (≈ 20.8 µM); MIC [13]: 3.9 µg/mL (≈ 20.8 µM); MFC [14]: 32.2 µg/mL (≈ 172 µM); MIC [14]: 15.8 µg/mL (≈ 84.1 µM); Activity [15]: Active; MIC [16]: 3.9 µg/mL (≈ 20.8 µM); MIC [17]: 3.9 µg/mL (≈ 20.8 µM); MIC [18]: 7.8 µg/mL (≈ 41.7 µM); MIC [19]: 7.8 µg/mL (≈ 41.7 µM); MIC [20]: 15.8 µg/mL (≈ 84.1 µM); MIC [21]: 125 µg/mL (≈ 668 µM); MIC [22]: 250 µg/mL (≈ 1340 µM); MIC [23]: 500 µg/mL (≈ 2670 µM)
